From publication PMC5062748 (Drug development research, 2016)

What follows are compounds tested against T1, HNE (Homo sapiens, UniProt P08246) (assay: HNE inhibition assay). Settings: not given.
T1 sequence (P08246 30-247 limits assumed): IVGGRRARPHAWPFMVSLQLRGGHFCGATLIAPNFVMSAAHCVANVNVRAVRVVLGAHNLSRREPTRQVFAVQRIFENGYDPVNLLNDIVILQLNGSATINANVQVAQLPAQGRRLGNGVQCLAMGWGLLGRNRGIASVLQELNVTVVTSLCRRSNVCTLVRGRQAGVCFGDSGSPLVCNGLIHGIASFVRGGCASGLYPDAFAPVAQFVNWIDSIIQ
Assay type: biochemical
How it was run: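 Human neutrophil elastase (20 mU/mL) in 200 mM Tris–HCl pH 7.5, 0.01% BSA, 0.05% Tween-20, with test compound at varied concentrations (DMSO final 1%, top 50 µM). Reaction started with 25 µM substrate. Fluorescence (ex 355/em 460 nm) read every 30 s for 10 min at 25 °C. IC50 from % inhibition vs log concentration (≥6 points). Mean ± SD of three independent experiments.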

Row | SMILES | IC50 [µM]
1 | CCOC(=O)c1cn(C(=O)c2ccc(F)cc2)c2ccccc12 [2g, Ethyl 1-(4-fluorobenzoyl)-1H-indole-3-carboxylate] | 12.2 ± 2.3
2 | Cc1ccc(C(=O)n2cc(C(=O)Nc3ccccc3)c3ccccc32)cc1 [5c, 1-(4-methylbenzoyl)-N-phenyl-1H-indole-3-carboxamide] | 45.3 ± 6.7
3 | CCOC(=O)c1cn(C(=O)c2ccc(Cl)cc2)c2ccccc12 [2e, Ethyl 1-(4-chlorobenzoyl)-1H-indole-3-carboxylate] | 3.8 ± 0.4

Other lines, results leading:

Row | IC50 [µM] | SMILES
4 | 13.2 ± 1.8 | CCOC(=O)c1cn(C(=O)c2ccc(C)cc2)c2ccc([N+](=O)[O-])cc12 [7e, Ethyl 1-(4-methylbenzoyl)-5-nitro-1H-indole-3-carboxylate]
5 | 2.4 ± 0.4 | CCOC(=O)c1cn(C(=O)c2cccc(C)c2)c2ccc([N+](=O)[O-])cc12 [7d, Ethyl 1-(3-methylbenzoyl)-5-nitro-1H-indole-3-carboxylate]
6 | 21.6 ± 3.3 | CCOC(=O)c1cn(C(=O)c2cccc(C)c2)c2ccc(Br)cc12 [7a, Ethyl 5-bromo-1-(3-methylbenzoyl)-1H-indole-3-carboxylate]
7 | 10.5 ± 1.7 | CCOC(=O)c1cn(C(=O)c2ccc(C)cc2)c2cc(Br)ccc12 [7c, Ethyl 6-bromo-1-(4-methylbenzoyl)-1H-indole-3-carboxylate]

Same assay, conditions: highest tested concentration 50 µM

Row | HNE inhibitory activity (in words) | SMILES
8 | no activity | CCOC(=O)c1cn(C(=O)c2ccc(C)cc2)c2ccc(N)cc12 [compound 8, Ethyl 5-amino-1-(4-methylbenzoyl)-1H-indole-3-carboxylate]
9 | lack of activity | Cc1ccc(S(=O)(=O)n2cc(C(=O)Nc3ccccc3)c3ccccc32)cc1 [5f, N-phenyl-1-tosyl-1H-indole-3-carboxamide]
10 | no activity | CCOC(=O)c1cn(C(=O)c2ccc(C)cc2)c2ccc(NC(C)=O)cc12 [compound 9, Ethyl 5-acetamido-1-(4-methylbenzoyl)-1H-indole-3-carboxylate]
11 | lack of activity | CCOC(=O)c1cn(-c2cccc(C)c2)c2ccccc12 [2a, Ethyl 1-(m-tolyl)-1H-indole-3-carboxylate]
12 | inactive | CCOC(=O)c1cn(C(=O)c2cccc(Cl)c2)c2ccccc12 [2f, Ethyl 1-(3-chlorobenzoyl)-1H-indole-3-carboxylate]
13 | no activity | CCOC(=O)c1cn(C(=O)c2cccc(C)c2)c2cc(Br)ccc12 [7b, Ethyl 6-bromo-1-(3-methylbenzoyl)-1H-indole-3-carboxylate]
14 | inactive | CCOC(=O)c1cn(C(=O)c2cccc(C)c2)c2ccccc12 [2c, Ethyl 1-(3-methylbenzoyl)-1H-indole-3-carboxylate]
